This note sets out measurements from ChEMBL document CHEMBL1123658, “1-(2-pyridinyl)piperazine derivatives with antianaphylactic, antibronchospastic, and mast cell stabilizing activities” (J Med Chem, 1987).

Series [1] concerns Cavia porcellus. As to the kind of experiment: Antibronchospatic activity determined by histamine stimulated bronchospasm inhibition in guinea pigs after(i.v.) administration. Type of series: functional, Bronchiole. A digest of the protocol: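 Guinea pigs, Konzett–Rössler preparation. Bronchospasm was induced with histamine. Compound was given iv (1 mL/kg) 1 min before the agonist, dissolved in saline or saline with slight excess HCl or CH3SO3H (pH 3.5–4). Three doses were tested in duplicate, chosen to give 20–90% inhibition. ID75 was read graphically from log dose–response curves.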

Series [2] deals with Rattus norvegicus. The experiment in a line: Rat PCA Test(50% inhibition of spot areas)in the female albino rats after (ip) administration in 10% aqueous acacia gum. It is filed as functional. The settings on record: read-out: ID50 (the source's name). A digest of the protocol: (§1)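 Female albino rats (200–250 g) received intradermal ventral injections of rat anti-egg-albumin antiserum; donors were raised with egg albumin im plus H. pertussis ip, and serum was taken at 12 days. 24 h later, compound was given ip in 10% acacia gum (10 mL/kg), 10 rats/group. Challenge 30 min later was iv 0.3% egg albumin plus 1% Evans blue. Blued areas were measured 30 min after challenge.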

A short description of series [3]: In vivo toxic effect was determined in mouse after intraperitoneal administration with 10% aqueous acacia gum; value ranges from 1.02-1.35. Particulars: ip. It is filed as toxicity, organism-based. A digest of the protocol:
(§2)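 Female albino mice (20-30 g), 10 animals per dose, dosed intraperitoneally with compound in solution or suspension; compounds tested as salts unless noted. Mortality was recorded over 7 days.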

Series [4] in a line: In vivo toxic effect was determined in mouse after oral administration with 10% aqueous acacia gum;Value ranges from(5.68-7.37). Type of series: toxicity, organism-based. A digest of the protocol:
(§3)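 Female albino mice, 20-30 g. Compound given orally as solution or suspension in 10% aqueous acacia gum, 10 animals per dose. Deaths recorded over 7 days.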

Series [5] relates to Rattus norvegicus. The experiment in a line: Inhibition of mast cell degranulation was assessed in female albino rats at a dose of 42 umol/kg iv. Type of series: functional.
Series [6] relates to Rattus norvegicus. The experiment in a line: Rat PCA Test(50% inhibition of spot areas)in the female albino rats after (ip) administration in 10% aqueous acacia gum; value ranges from 14-22. Type of series: functional. The settings on record: read-out: ID50 (the source's name). In outline: as §1
Series [7] can be described thus: In vivo toxic effect was determined in mouse after intraperitoneal administration with 10% aqueous acacia gum; value ranges from 0.50-0.84. Particulars: ip. It is filed as toxicity, organism-based. A digest of the protocol: as §2
Series [8] relates to Rattus norvegicus. The experiment in a line: Rat PCA Test(50% inhibition of spot areas)in the female albino rats after (ip) administration in 10% aqueous acacia gum; value ranges from 66-231. Type of series: functional. Particulars: read-out: ID50 (the source's name). A digest of the protocol:
as §1

Series [9] can be described thus: In vivo toxic effect was determined in mouse after intraperitoneal administration with 10% aqueous acacia gum; value ranges from 0.89-1.63. Type of series: toxicity, organism-based. The settings on record: ip. A digest of the protocol:
as §2

A short description of series [10]: In vivo toxic effect was determined in mouse after oral administration with 10% aqueous acacia gum; value ranges from 1.19-2.07. Type of series: toxicity, organism-based. A digest of the protocol: as §3
Series [11] can be described thus: In vivo toxic effect was determined in mouse after intraperitoneal administration with 10% aqueous acacia gum; value ranges from 0.28-0.52. It is filed as toxicity, organism-based. Particulars: ip. A digest of the protocol: as §2
A short description of series [12]: In vivo toxic effect was determined in mouse after oral administration with 10% aqueous acacia gum; value ranges from 0.41-0.93. It is filed as toxicity, organism-based.
Series [13] is described as follows: In vivo toxic effect was determined in mouse after intraperitoneal administration with 10% aqueous acacia gum; value ranges from 0.27-0.50. Type of series: toxicity, organism-based. Particulars: ip. In outline: as §2
The nature of series [14]: In vivo toxic effect was determined in mouse after oral administration with 10% aqueous acacia gum; value ranges from 0.53-0.84. It is filed as toxicity, organism-based.
Series [15] relates to Rattus norvegicus. The experiment in a line: Inhibition of mast cell degranulation was assessed in female albino rats at a dose of 28 umol/kg iv. It is filed as functional.
Series [16] deals with Rattus norvegicus. As to the kind of experiment: Rat PCA Test(50% inhibition of spot areas)in the female albino rats after oral administration in 10% aqueous acacia gum; value ranges from 80-130. Type of series: functional. Particulars: read-out: ID50 (the source's name). In outline: (§4)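 Female rats (200-250 g) were passively sensitized by ventral intradermal anti-egg-albumin antiserum. This was raised in rats by intramuscular 1% egg albumin plus ip H. pertussis vaccine, with serum taken at 12 days. After 24 h, groups of 10 were dosed orally with compound or vehicle (10 mL/kg). At 60 min, iv challenge used 0.3% egg albumin with 1% Evans blue. Blued areas were measured after 30 min.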

The nature of series [17]: In vivo toxic effect was determined in mouse after intraperitoneal administration with 10% aqueous acacia gum; value ranges from 2.17-4.89. It is filed as toxicity, organism-based. Particulars: ip. In outline: as §2
Series [18] is described as follows: In vivo toxic effect was determined in mouse after oral administration with 10% aqueous acacia gum; value ranges from 5.08-7.62. Type of series: toxicity, organism-based. In outline: as §3
Series [19] is described as follows: In vivo toxic effect was determined in mouse after intraperitoneal administration with 10% aqueous acacia gum; value ranges from 4.25-7.74. It is filed as toxicity, organism-based. The settings on record: ip. A digest of the protocol: as §2
Series [20] concerns Rattus norvegicus. As to the kind of experiment: Inhibition of mast cell degranulation was assessed in female albino rats at a dose of 23 umol/kg iv. It is filed as functional.
In series [21] the test system is Rattus norvegicus. The experiment in a line: Rat PCA Test(50% inhibition of spot areas)in the female albino rats after oral administration in 10% aqueous acacia gum; value ranges from 8-11. It is filed as functional. The settings on record: read-out: ID50 (the source's name). In outline: as §4
The nature of series [22]: In vivo toxicity in mouse after oral administration with 10% aqueous acacia gum. Type of series: organism-based. In outline: as §3
The test system of series [23] is Rattus norvegicus. The experiment in a line: Inhibition of mast cell degranulation was assessed in female albino rats at a dose of 47 umol/kg iv. It is filed as functional.
The test system of series [24] is Rattus norvegicus. The experiment in a line: Rat PCA Test(50% inhibition of spot areas)in the female albino rats after (ip) administration in 10% aqueous acacia gum; value ranges from 43-53. Type of series: functional. The settings on record: read-out: ID50 (the source's name). A digest of the protocol: as §1
The test system of series [25] is Rattus norvegicus. As to the kind of experiment: Rat PCA Test(50% inhibition of spot areas)in the female albino rats after oral administration in 10% aqueous acacia gum. It is filed as functional. Particulars: read-out: ID50 (the source's name). In outline:
as §4

The nature of series [26]: In vivo toxic effect was determined in mouse after intraperitoneal administration with 10% aqueous acacia gum; value ranges from 0.57-1.04. Type of series: toxicity, organism-based. The settings on record: ip. A digest of the protocol:
as §2

Series [27] is described as follows: In vivo toxic effect was determined in mouse after oral administration with 10% aqueous acacia gum; value ranges from 0.99-1.61. Type of series: toxicity, organism-based. A digest of the protocol:
as §3

Molecules are shown by their SMILES.

The compound `COc1cccc(NC(=O)CCN2CCN(c3ccccn3)CC2)c1.Cl.Cl` had an ID75 in series [1] of 0.56 µM/kg. The ED50 in [2] is more than 118 µmol/kg. The 50% lethal dose (LD50) in [3] came to 1180 µmol/kg; in series [4], 7100 µmol/kg.

`Cc1cc(C)c(C)c(NC(=O)CCN2CCN(c3ccccn3)CC2)c1C.Cl.Cl` had an inhibition in vivo at 42 µmol/kg in series [5] of 2%. The ED50 in series [6] was determined as 18 µmol/kg. The LD50 in series [7] was determined as 570 µmol/kg.

With `CCC(=O)Nc1ccc(NC(=O)CCN2CCN(c3ccccn3)CC2)cc1.Cl.Cl`, the ID75 in series [1] turned out to be 0.23 µM/kg. The ED50 in [8] worked out at 147 µmol/kg. In addition, the LD50 in series [9] was 1050 µmol/kg; in [10], 1530 µmol/kg.

The compound `Cl.Cl.N#Cc1ccc(NC(=O)CCN2CCN(c3ccccn3)CC2)cc1` had an ID75 in series [1] of 0.64 µM/kg. The ED50 in series [2] was more than 39 µmol/kg. Moreover, the 50% lethal dose (LD50) worked out at 390 µmol/kg in [11] and 620 µmol/kg in series [12].

The compound `COc1cccc(N2CCN(CCC(=O)Nc3ccccc3N)CC2)n1.Cl.Cl` registered an ID75 in series [1] of 108 µM/kg. Moreover, the LD50 in [13] was 370 µmol/kg; in series [14], 670 µmol/kg.

Take `CC(O)c1ccc(NC(=O)CCN2CCN(c3ccccn3)CC2)cc1` (stereo unspecified): the inhibition in vivo at 28 µmol/kg in [15] is 22%. In [1], this compound showed an ID75 of 0.48 µM/kg. Also, the ED50 in series [16] amounted to 103 µmol/kg. Further, the LD50 in [17] stood at 3250 µmol/kg; in series [18] it was 5970 µmol/kg.

In series [1], `O=C(O)CCN1CCN(c2ccccn2)CC1` yielded an ID75 of 5.23 µM/kg. Besides, the ED50 in series [2] is more than 1280 µmol/kg. The same compound registered an LD50 in series [19] of 5540 µmol/kg.

For the compound `O=c1[nH]c2ccccc2n1CCCN1CCN(C(c2ccccc2)c2ccccc2)CC1` [OXATOMIDE], the inhibition in vivo at 23 µmol/kg in series [20] is 40%. This compound also came in with an ID75 in series [1] of 0.08 µM/kg. Besides, the ED50 in [21] was found to be 9 µmol/kg. This compound gave an LD50 in series [22] of more than 7300 µmol/kg.

The compound `COc1ccc(NC(=O)CCN2CCN(c3ccccn3)CC2)cc1.Cl.Cl` showed an inhibition in vivo at 47 µmol/kg in series [23] of 19%. Further, the ID75 in series [1] was determined as 0.24 µM/kg. For the same compound, the ED50 in [24] was 48 µmol/kg; in series [25], more than 95 µmol/kg. Moreover, the LD50 is 710 µmol/kg in series [26] and 1160 µmol/kg in [27].
